Bioassay records deposited in PubChem BioAssay by several laboratories.
sPLA2-III inh: Inhibits HGIII-sPLA2 liposome hydrolysis, primary screen; Q9NZ20; QFRET BODIPY PC-A2 liposome hydrolysis, fluorescence; inhibition, % at 12.2 µM; 370,000 compounds, 0.56% hits; AID 743126;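 active means inhibition above mean plus 3 SD of compounds lying within the high and low control bounds, cut at about 19% in these data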;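 further: 0% = median of test compound wells and 100% = no enzyme DMSO wells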
NTR1 agonist: agonists of human neurotensin receptor NTR1; P30989; NTR1-U2OS beta-arrestin-GFP spot imaging, agonist mode; activation, % at 20 µM; 330,000 compounds, 0.17% hits; AID 493036;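 active means activation at or above 40% of the spot to cytoplasm intensity ratio, with at least 20 cells analyzed; inconclusive means wells under 20 cells, flagged as cytotoxic or low count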;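 further: 0% = DMSO without peptide and 100% = 100 nM NTR1 peptide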
Target sequence (P30989 whole entry, looked up): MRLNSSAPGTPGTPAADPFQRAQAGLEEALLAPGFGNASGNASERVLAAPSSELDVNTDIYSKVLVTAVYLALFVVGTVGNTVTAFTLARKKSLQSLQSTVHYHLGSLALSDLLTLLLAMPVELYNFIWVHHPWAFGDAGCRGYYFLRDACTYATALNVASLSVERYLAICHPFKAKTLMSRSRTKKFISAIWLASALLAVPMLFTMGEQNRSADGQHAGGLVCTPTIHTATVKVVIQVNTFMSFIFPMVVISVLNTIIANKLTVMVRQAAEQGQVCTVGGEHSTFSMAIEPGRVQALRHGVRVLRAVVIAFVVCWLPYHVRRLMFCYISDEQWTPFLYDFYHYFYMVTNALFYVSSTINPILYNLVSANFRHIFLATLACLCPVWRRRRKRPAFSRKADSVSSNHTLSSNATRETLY
Bfl-1 A1 inh: inhibitors of the anti-apoptotic protein A1, read as caspase activation | 330,000 compounds, 0.066% hits | MEF A1-2A-BIM cells, Caspase-Glo 3/7 luminescence, 3 h; percent of clofoctol response, vehicle zero | caspase activation, % (test concentration not listed) | AID 2462;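 active means over half of replicate activation scores above 10%, or exactly half above 10 with the replicate mean above 10; inconclusive means replicate mean below 10 yet half the replicates above 10; inactive means over half of replicates below 10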
MC4R antag cAMP: blocks human MC4R cAMP signaling; inhibition, % at 6.5 µM; AID 540295; MC4R-expressing cells, MTII-stimulated cAMP, LANCE TR-FRET; 360,000 compounds, 0.48% hits;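 active means inhibition above its plate's cutoff, the mean of tested wells on that plate plus 3 SD, cut at about 29% in these data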;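 further: 0% = Melanotan II alone and 100% = Melanotan II plus saturating MCL0020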
Target sequence (P32245 whole entry, looked up): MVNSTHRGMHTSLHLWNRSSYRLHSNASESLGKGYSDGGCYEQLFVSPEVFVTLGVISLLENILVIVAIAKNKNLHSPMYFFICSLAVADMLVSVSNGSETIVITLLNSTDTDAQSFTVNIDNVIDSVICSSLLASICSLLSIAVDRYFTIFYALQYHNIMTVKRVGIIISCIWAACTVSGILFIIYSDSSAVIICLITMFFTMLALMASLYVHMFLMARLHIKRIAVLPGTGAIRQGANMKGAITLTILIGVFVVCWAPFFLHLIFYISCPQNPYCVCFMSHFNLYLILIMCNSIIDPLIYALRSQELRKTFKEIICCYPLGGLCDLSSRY
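Test system: U2OS cells stably expressing human melanocortin 4 receptor (MC4R); also added: Melanotan II challenge; compound: 6.5 µM single dose; timing: 30-min compound preincubation, 1-h Melanotan II challenge, 1-h detection, room temperature; signal: Eu-cAMP/anti-cAMP TR-FRET, emission 671 nm; repeats: one well per compound, no replicates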
MC4R ag barr: agonists of human melanocortin 4 receptor (MC4R) beta-arrestin. P32245. U2OS MC4R beta-arrestin complementation, luminescence; percent of melanotan II response, DMSO zero. activation, % at 8.9 µM. 360,000 compounds, 0.98% hits;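 active means activation above a per-plate cutoff, the mean activation of sample wells on that plate plus 3 SD, cut at about 8% in these data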
Granule exo inh: blocks lytic granule exocytosis. 360,000 compounds, 0.66% hits. inhibition, % at 10 µM. TALL-104 LAMP-1 surface exposure, flow cytometry; cells stimulated with thapsigargin and PMA;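 active means inhibition above about 55%, limit read from the data; inconclusive means no clear call, values can overlap the other calls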
hGIII sPLA2 conf: human GIII-sPLA2 inhibition, confirmation; inhibition, % at 12.2 µM; shares compounds with sPLA2-III inh; 2,000 compounds, 34% hits; recombinant hGIII-sPLA2, BODIPY PC-A2 QFRET fluorescence;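 active means mean inhibition across triplicates above the hit cutoff set in the earlier primary screen, cut at about 19% in these data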;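 further: 0% = enzyme with DMSO and 100% = DMSO wells lacking enzyme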
535nm interf: optically interferes with 535nm fluorescence in sPLA2 counter-screen; shares compounds with sPLA2-III inh; BODIPY FL product fluorescence interference, QFRET; inhibition, % at 12.2 µM; 2,000 compounds, 8.5% hits;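 active means average inhibition above the solvent-only control mean plus 3 SD, cut at about 6% in these data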;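 further: 0% = DMSO with substrate plus product and 100% = DMSO with substrate alone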
535nm interf DR: counter-screen for HGIII-sPLA2 inhibitors: 535nm fluorescence interference, dose response | shares compounds with sPLA2-III inh | BODIPY FL product fluorescence interference, cell-free | IC50, µM | 240 tested, under 10 active | AID 743455;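 active means IC50 at or below 10 µM; inactive means IC50 above 10 µM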
* = called active by the depositor; u = inconclusive; x = no result given; ! = not confirmed by another sample. This is a sample that favours compounds with a hit; in the whole collection about 2.5% have one here.

SMILES | sPLA2-III inh | NTR1 agonist | Bfl-1 A1 inh | MC4R antag cAMP | MC4R ag barr | Granule exo inh | hGIII sPLA2 conf | 535nm interf | others
COC(=O)C1(F)C(=O)NC(=O)NC1OC (stereo unspecified) | -1.4 | x | x | x | x | x | x | x
CNC(=S)NN=C(C)c1ccc(OC)cc1O | 26.6* | x | x | 5.4 | -2.4 | -2.3 | 31.2* | 3.5 | 535nm interf DR=>122
Nc1nc(N)c2cc(CNc3ccc(Cl)c(Cl)c3)ccc2n1 | 23.0* | x | x | 4.9 | -1.2 | 48.6 | 10.7 | -14.3
O=C(Nc1nc(-c2ccccc2)cs1)c1cccnc1 | -1.0 | 3.5 | 0.7 | 12.8 | -1.6 | 8.7 | x | x
CCOc1ccccc1/C=N/n1c(COc2ccccc2)n[nH]c1=S | 22.6* | 2.5 | 0.9 | -0.3 | -0.8 | 19.4 | 19.2* | 6.9*
COc1cccc(NC(=O)CN(C)C(=O)c2cc(C)on2)c1 | 6.6 | 0.3 | -0.6 | 0.0 | -3.7 | -2.1 | x | x
CCOc1cc(CNc2ccc3c(c2)OCCO3)cc(Br)c1OCC | 22.8* | 1.3 | 1.4 | -25.2 | -0.9 | 11.5 | 34.5* | -3.9 | 535nm interf DR=>122
Cc1ccc(-c2nnc(Nc3ccc(CC(N)=O)cc3)c3ccccc23)cc1 | 20.8* | 20.6 | 0.6 | 6.4 | -0.6 | -2.6 | 17.0 | -17.8
Cc1ccc(/C=N/Nc2ccnc3cc(Cl)ccc23)c(C)c1 | -6.5 | 7.2 | -0.7 | 8.3 | 4.3 | 42.5 | x | x
O=C(NC1CCN(Cc2ccccc2Cl)CC1)c1ccccc1 | -4.2 | -0.3 | 0.1 | -1.4 | 0.1 | -12.8 | x | x
CC1(C(=O)NS(=O)(=O)C2CC2)CCN(C(=O)c2c(F)cccc2F)C1 (stereo unspecified) | 19.6* | x | x | 11.4 | 0.3 | 4.9 | 3.3 | 1.6
Cc1ccc(NC(=O)CCn2cnc3ccccc3c2=O)cc1 | 0.5 | -0.8 | -2.7 | 7.3 | -0.5 | 7.6 | x | x
NC(=O)Cc1cn(-c2ncc(C(F)(F)F)cc2Cl)c2ccccc12 | 34.3* | 0.4 | -0.5 | -0.8 | -2.1 | -0.5 | 13.8 | -10.6
CC1CC(O)(CC(O)(c2ccccc2)c2ccccc2)C(C)CN1C (stereo unspecified) | 19.3* | -1.4 | -0.9 | -1.6 | -1.6 | 0.4 | -12.8 | -15.8
O=C(NC(=S)Nc1ccccc1N1CCCC1)c1ccc([N+](=O)[O-])cc1 | 31.4* | 3.6 | 0.7 | 15.9 | 0.6 | 16.8 | 33.5* | 3.9 | 535nm interf DR=>122
COCOCCn1cc(CN2CCS(=O)(=O)N(Cc3ccc(-c4ccc(Cl)cc4)cc3)C(C(C)C)C2=O)nn1 (stereo unspecified) | -8.9 | x | x | 7.6 | 1.9 | -4.6 | x | x
O=S(=O)(/N=C(/Nc1cc(N2CCOCC2)ncn1)c1ccc(F)cc1)c1ccccc1 | 19.6*! | 1.3 | -0.3 | 7.5 | -2.5 | -4.3 | 3.7 | -5.7
Fc1ccc2nc(-c3ccc(CN4CCC5(CC4)CNc4ccccc45)cc3)c(-c3ccccc3)nc2c1 | 20.1* | x | x | x | x | x | 17.4 | -7.6
Cc1cc2c(s1)c1cnn(Cc3cc(F)c(F)cc3F)c(=O)c1n2C | 2.4 | x | x | x | x | x | x | x
COC(=O)[C@]12C[C@H](CC(=O)N3CCCC3)C(=O)N(CCc3ccc(OC)c(OC)c3)C1=C[C@H](C(C)(C)C)O[C@@H]2C | -2.5 | x | x | x | x | x | x | x
C[n+]1cn(CC(O)COCc2ccccc2)c2ccccc21 (stereo unspecified) | 5.8 | 0.2 | 0.7 | 9.6 | -0.1 | -1.9 | x | x
Cn1c(/C(C#N)=C(\O)CN2CCN(Cc3ccccc3)CC2)nc2ccccc21 | 6.7 | 1.5 | 1.3 | 6.7 | 0.4 | 1.8 | x | x
O=C(NCCO)[C@H](Cc1ccccc1)NC1(C(=O)NCCN2CCOCC2)CCCCC1 | -1.9 | x | x | x | x | x | x | x
Cc1cccc(/C=N\NC(=O)c2ccc(Cl)cc2)c1O | 37.2* | 2.8 | -1.1 | 4.3 | -1.1 | -0.5 | 22.4* | 4.8
Cc1ccc(Nc2c(-c3ccccn3)nc3cccc(C)n23)cc1 | 22.9* | 13.6 | 0.3 | 4.3 | 0.1 | 0.2 | 12.0 | -24.6
SMILES | sPLA2-III inh | NTR1 agonist | Bfl-1 A1 inh | MC4R antag cAMP | MC4R ag barr | Granule exo inh | hGIII sPLA2 conf | 535nm interf | others
CCOC(=O)C(=O)NNc1ccc(C)cc1 | 20.5* | -1.0 | 0.5 | 27.3 | 1.8 | 6.3 | 1.9 | 1.0
COc1ccc2nc(NC(=O)c3ccc4ncsc4c3)sc2c1 | x | 1.7 | -0.6 | 3.9 | 2.0 | 8.7 | x | x
Cc1onc(-c2ccccc2)c1C(=O)NC(C)c1ccc2c(c1)OCO2 (stereo unspecified) | 6.3 | 0.6 | 0.6 | -0.2 | -2.8 | -2.6 | x | x
COCCCNCCCCSc1ccc(Cl)cc1 | 21.6* | -0.9 | -0.3 | -11.1 | 0.2 | -1.2 | -7.9 | -26.7
C/C(=N\NC(=O)c1nnn(-c2nonc2N)c1-c1ccccc1)c1ccccc1O | 26.4* | 1.7 | 1.2 | 1.4 | 4.5 | 29.6 | 30.4* | 1.6 | 535nm interf DR=>122
CCC1(CC)Cc2ccccc2C(CC(=O)N2CCOCC2)=N1 | 19.6* | 0.3 | 0.1 | -0.6 | 0.3 | 52.3 | 18.6 | -10.3
COCCNC(=O)/C(C#N)=C\c1ccc(CNC(=O)C(=O)Nc2ccc(C)c(C)c2)o1 | 0.7 | -0.3 | 0.8 | 4.7 | -1.9 | -1.6 | x | x
CC(C)Cn1c(N)c(C(=O)COC(=O)c2ccc(O)cc2)c(=O)n(C)c1=O | -17.9 | 1.9 | 1.5 | 1.5 | -1.1 | 2.3 | x | x
N=C(N)SCc1nc2ccccn2c1Br | 29.7* | 0.8 | -0.1 | 0.3 | -0.3 | -2.8 | 5.0 | -4.4
O=C(NNc1nc(-c2ccccc2)cs1)c1ccccc1 | 34.9* | 3.0 | 0.0 | 6.7 | -0.3 | -2.3 | 33.0* | 7.3*
CC1CCCCC1NC(=O)CSc1nnc(CC(=O)Nc2ccccc2F)n1C (stereo unspecified) | 6.5 | -1.8 | 0.6 | 10.5 | -1.0 | -5.1 | x | x
Cc1ccc(NC(=O)CCN2CCN(CCO)CC2)cc1Br | 22.8* | 1.8 | -0.5 | 1.6 | -1.6 | -4.5 | -5.5 | -2.9
CCOC(=O)C(NC(=O)Nc1ccc(Cl)cn1)(Oc1ccc(F)cc1)C(F)(F)F (stereo unspecified) | 25.4* | 0.6 | 1.4 | 11.4 | 1.2 | 0.4 | -0.7 | -7.5
NC(=S)N/N=C/c1c(O)c(Br)cc2oc3c(c12)CCCC3 | 33.1* | 14.2 | 0.3 | 9.9 | 2.4 | -0.7 | 31.2* | 6.2*
S=c1[nH]nc(-c2ccccc2Br)n1Cc1ccccc1 | 26.2* | -0.2 | 0.0 | 4.5 | -1.4 | 1.0 | 18.8 | 0.1
CCN(CC)C(=O)CSc1nnc(-c2cccs2)o1 | -0.7 | x | x | x | x | x | x | x
Cc1onc(-c2ccccc2)c1C(=O)NNC(=S)NC(=O)c1ccc2c(c1)OCO2 | 27.2* | 0.7 | -0.3 | -4.3 | -5.2 | -11.6 | 42.5* | -11.4 | 535nm interf DR=>122
COC(=O)c1ccc(NC(=O)CCN2CCOCC2)cc1 | 22.0* | -0.4 | 0.7 | 5.9 | 0.9 | -9.8 | -11.4 | -4.5
